Assay results from ChEMBL document CHEMBL3526123, “Hepatobiliary disposition of 17-OHPC and taurocholate in fetal human hepatocytes: a comparison with adult human hepatocytes” (Drug Metab Dispos, 2013).

Experiments:
Hepatocyte [1] = assay: Total drug uptake in sandwich-cultured human fetal hepatocytes assessed per mg protein at 1 uM after 20 mins in absence of verapamil by liquid scintillation counting method; format: ADME, cell-based
How it was run: (§1)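 Sandwich-cultured hepatocytes received 1 µM radiolabeled test compound in HBSS at 37°C, with or without cyclosporine A, verapamil or rifampin. After an ice-cold wash, efflux was started with Ca2+/Mg2+-free HBSS for 20 min. Media and lysates were counted by liquid scintillation. Total uptake is expressed as pmol/mg protein (Bradford), mean ± S.D.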

Hepatocyte [2] = assay: Total drug uptake in sandwich-cultured human fetal hepatocytes assessed per mg protein at 1 uM after 20 mins in absence of rifampin by liquid scintillation counting method; format: ADME, cell-based; how it was run: as §1
Hepatocyte [3] = assay: Total drug uptake in sandwich-cultured human fetal hepatocytes assessed per mg protein at 1 uM after 20 mins in absence of cyclosporine A by liquid scintillation counting method; format: ADME, cell-based; how it was run: as §1
Hepatocyte [4] = assay: Total drug uptake in sandwich-cultured human adult hepatocytes assessed per mg protein at 1 uM after 20 mins in absence of rifampin by liquid scintillation counting method; format: ADME, cell-based; how it was run: as §1
Hepatocyte [5] = assay: Total drug uptake in sandwich-cultured human adult hepatocytes assessed per mg protein at 1 uM after 20 mins in absence of cyclosporine A by liquid scintillation counting method; format: ADME, cell-based; how it was run: as §1
Hepatocyte [6] = assay: Total drug uptake in sandwich-cultured human fetal hepatocytes assessed per mg protein at 1 uM after 20 mins in presence of verapamil by liquid scintillation counting method; format: ADME, cell-based; how it was run: as §1
Hepatocyte [7] = assay: Total drug uptake in sandwich-cultured human adult hepatocytes assessed per mg protein at 1 uM after 20 mins in absence of verapamil by liquid scintillation counting method; format: ADME, cell-based; how it was run: as §1
Hepatocyte [8] = assay: Total drug uptake in sandwich-cultured human adult hepatocytes assessed per mg protein at 1 uM after 20 mins in presence of rifampin by liquid scintillation counting method; format: ADME, cell-based; how it was run: as §1
Hepatocyte [9] = assay: Total drug uptake in sandwich-cultured human adult hepatocytes assessed per mg protein at 1 uM after 20 mins in presence of verapamil by liquid scintillation counting method; format: ADME, cell-based; how it was run: as §1
Hepatocyte [10] = assay: Total drug uptake in sandwich-cultured human fetal hepatocytes assessed per mg protein at 1 uM after 20 mins in presence of rifampin by liquid scintillation counting method; format: ADME, cell-based; how it was run: as §1
Hepatocyte [11] = assay: Total drug uptake in sandwich-cultured human fetal hepatocytes assessed per mg protein at 1 uM after 20 mins in presence of cyclosporine A by liquid scintillation counting method; format: ADME, cell-based; how it was run: as §1
Hepatocyte [12] = assay: Total drug uptake in sandwich-cultured human adult hepatocytes assessed per mg protein at 1 uM after 20 mins in presence of cyclosporine A by liquid scintillation counting method; format: ADME, cell-based; how it was run: as §1
Bile salt export pump [13] = molecular target: T1, Bile salt export pump (Homo sapiens, UniProt O95342); assay: Inhibition of ABCB11-mediated taurocholate total uptake in sandwich-cultured human adult hepatocytes at >50 uM; format: ADME, cell-based, Hepatocyte
How it was run: (§2)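 Sandwich-cultured hepatocytes (Matrigel overlay) were given 1 µM [3H]taurocholic acid in standard HBSS at 37°C, with or without increasing 17-OHPC or cyclosporine A (40 µM, positive control). Efflux was run in standard versus Ca2+/Mg2+-free HBSS, with inhibitor present. Canalicular efflux is the buffer difference, set to 100% in controls. Uptake was from scintillation counts normalized to Bradford protein. Triplicates; fetal n = 4, adult n = 6.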

Hepatocyte [14] = assay: Drug uptake in sandwich-cultured human fetal hepatocytes at 1 uM after 20 mins in presence of warm media at 37 degC by liquid scintillation counting method; format: ADME, cell-based
Hepatocyte [15] = assay: Drug uptake in sandwich-cultured human adult hepatocytes at 1 uM after 20 mins in presence of cold media at 4 degC by liquid scintillation counting method; format: ADME, cell-based
How it was run: (§3)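 Sandwich-cultured hepatocytes were loaded for 20 min in standard HBSS containing 1 µM 17-OHPC and 1 µM TCA, at 37°C or at 4°C. Cells were washed ice-cold, and efflux was started with Ca2+/Mg2+-free HBSS at the matching temperature. Media and lysates were counted by liquid scintillation and normalized to protein. Triplicate treatments.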

Hepatocyte [16] = assay: Drug accumulation in sandwich-cultured human adult hepatocytes assessed per mg protein under Ca2+/Mg2+ conditions; format: ADME, cell-based
Hepatocyte [17] = assay: Drug accumulation in sandwich-cultured human fetal hepatocytes assessed per mg protein under Ca2+/Mg2+ conditions; format: ADME, cell-based
Hepatocyte [18] = assay: Drug excretion in sandwich-cultured human adult hepatocytes assessed as mean biliary index; format: ADME, cell-based
How it was run: (§4)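 Sandwich-cultured hepatocytes (Matrigel overlay, 0.233 mg/ml) were rinsed twice and equilibrated 10 min at 37°C in standard or Ca2+/Mg2+-free HBSS. 1 µM [3H]taurocholate or [3H]17-OHPC in standard HBSS was then added. Accumulation was measured by scintillation counting and normalized to Bradford protein. BEI = (accumulation with Ca/Mg − accumulation without)/accumulation with Ca/Mg × 100. Reported as mean ± S.D. across cultures.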

Bile salt export pump [19] = molecular target: T1, Bile salt export pump; assay: Inhibition of ABCB11-mediated taurocholate efflux in sandwich-cultured human adult hepatocytes at 5 to 100 uM; format: ADME, cell-based, Hepatocyte; how it was run: as §2
Hepatocyte [20] = assay: Drug uptake in sandwich-cultured human fetal hepatocytes at 1 uM after 20 mins in presence of cold media at 4 degC by liquid scintillation counting method; format: ADME, cell-based
Hepatocyte [21] = assay: Drug uptake in sandwich-cultured human adult hepatocytes at 1 uM after 20 mins in presence of warm media at 37 degC by liquid scintillation counting method; format: ADME, cell-based; how it was run: as §3
Bile salt export pump [22] = molecular target: T1, Bile salt export pump; assay: Inhibition of ABCB11-mediated taurocholate efflux in sandwich-cultured human fetal hepatocytes at 0.5 to 10 uM; format: ADME, cell-based, Hepatocyte; how it was run: as §2
Hepatocyte [23] = assay: Drug excretion in sandwich-cultured human fetal hepatocytes assessed as mean biliary index; format: ADME, cell-based; how it was run: as §4
[24] = Cmax in adult human plasma; format: ADME, cell-free
Hepatocyte [25] = assay: Drug accumulation in sandwich-cultured human adult hepatocytes assessed per mg protein under Ca2+/Mg2+ free conditions; format: ADME, cell-based
Hepatocyte [26] = assay: Drug accumulation in sandwich-cultured human fetal hepatocytes assessed per mg protein under Ca2+/Mg2+ free conditions; format: ADME, cell-based
Bile salt export pump [27] = molecular target: T1, Bile salt export pump; assay: Inhibition of ABCB11-mediated taurocholate total uptake in sandwich-cultured human fetal hepatocytes at >0.5 uM; format: ADME, cell-based, Hepatocyte; how it was run: as §2

T1 sequence (O95342 whole entry): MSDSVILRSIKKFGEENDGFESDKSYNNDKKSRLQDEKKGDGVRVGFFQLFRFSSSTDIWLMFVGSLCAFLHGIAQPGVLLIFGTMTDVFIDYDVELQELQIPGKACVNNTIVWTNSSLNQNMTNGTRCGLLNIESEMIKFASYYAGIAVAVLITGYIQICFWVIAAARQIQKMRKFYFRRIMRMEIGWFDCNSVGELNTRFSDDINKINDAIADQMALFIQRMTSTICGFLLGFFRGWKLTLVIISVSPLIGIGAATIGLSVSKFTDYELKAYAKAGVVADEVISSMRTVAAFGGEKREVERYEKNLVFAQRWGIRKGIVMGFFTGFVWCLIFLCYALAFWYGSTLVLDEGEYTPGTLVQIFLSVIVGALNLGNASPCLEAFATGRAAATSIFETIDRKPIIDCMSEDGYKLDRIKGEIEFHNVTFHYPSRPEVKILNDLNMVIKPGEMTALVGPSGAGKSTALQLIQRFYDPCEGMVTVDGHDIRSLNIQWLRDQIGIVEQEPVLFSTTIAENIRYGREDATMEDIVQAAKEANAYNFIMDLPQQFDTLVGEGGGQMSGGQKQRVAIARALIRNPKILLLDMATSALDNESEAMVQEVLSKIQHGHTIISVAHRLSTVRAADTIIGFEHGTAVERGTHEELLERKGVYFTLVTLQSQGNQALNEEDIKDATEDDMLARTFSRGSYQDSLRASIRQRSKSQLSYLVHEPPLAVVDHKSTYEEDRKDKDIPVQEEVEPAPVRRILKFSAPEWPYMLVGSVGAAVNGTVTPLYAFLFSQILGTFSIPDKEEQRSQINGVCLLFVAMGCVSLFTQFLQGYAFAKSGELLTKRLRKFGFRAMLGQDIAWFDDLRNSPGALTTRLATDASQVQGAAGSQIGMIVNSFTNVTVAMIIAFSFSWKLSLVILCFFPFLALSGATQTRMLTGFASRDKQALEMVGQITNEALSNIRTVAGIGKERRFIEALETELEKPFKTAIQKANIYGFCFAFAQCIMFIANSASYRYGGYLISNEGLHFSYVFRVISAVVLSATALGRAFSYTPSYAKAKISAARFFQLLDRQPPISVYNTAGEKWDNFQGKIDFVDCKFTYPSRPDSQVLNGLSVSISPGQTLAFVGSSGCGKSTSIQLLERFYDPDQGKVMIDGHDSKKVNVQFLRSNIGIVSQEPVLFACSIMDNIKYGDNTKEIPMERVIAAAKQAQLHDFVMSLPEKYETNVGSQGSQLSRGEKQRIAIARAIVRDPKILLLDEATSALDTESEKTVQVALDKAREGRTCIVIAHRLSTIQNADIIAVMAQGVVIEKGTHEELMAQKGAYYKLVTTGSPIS

## [3H]C1C2=CC(=O)C([3H])C([3H])[C@]2(C)[C@H]2CC[C@@]3(C)[C@@H](CC[C@]3(O[14C](=O)CCCCC)C(C)=O)[C@@H]2C1[3H] (some centres undefined)
Hepatocyte [1]
  Drug uptake: 263 pmol
Hepatocyte [2]
  Drug uptake: 267 pmol
Hepatocyte [3]
  Drug uptake: 284 pmol
Hepatocyte [4]
  Drug uptake: 611 pmol
Hepatocyte [5]
  Drug uptake: 476 pmol
Hepatocyte [6]
  Drug uptake: 281 pmol
Hepatocyte [7]
  Drug uptake: 341 pmol
Hepatocyte [8]
  Drug uptake: 565 pmol
Hepatocyte [9]
  Drug uptake: 347 pmol
Hepatocyte [10]
  Drug uptake: 241 pmol
Hepatocyte [11]
  Drug uptake: 304 pmol
Hepatocyte [12]
  Drug uptake: 494 pmol

## CCCCCC(=O)O[C@]1(C(C)=O)CC[C@H]2[C@@H]3CCC4=CC(=O)CC[C@]4(C)[C@H]3CC[C@@]21C [HYDROXYPROGESTERONE CAPROATE]
Bile salt export pump [13]
  inhibition (INH): Active
Cmax in human cord blood
  Cmax: 20 nM
Hepatocyte [14]
  Drug uptake: Active
Hepatocyte [15]
  Drug uptake: Not Active
Hepatocyte [16]
  Drug uptake: 680 pmol
Hepatocyte [17]
  Drug uptake: 320 pmol
Hepatocyte [18]
  Drug excretion: 6.2%
Bile salt export pump [19]
  inhibition (INH): Active
Hepatocyte [20]
  Drug uptake: Not Active
Hepatocyte [21]
  Drug uptake: Active
Bile salt export pump [22]
  inhibition (INH): Active
Hepatocyte [23]
  Drug excretion: 7%
[24]
  Cmax: 70 nM
Hepatocyte [25]
  Drug uptake: 628 pmol
Hepatocyte [26]
  Drug uptake: 294 pmol
Bile salt export pump [27]
  inhibition (INH): Active

## C[C@H](CCC(=O)NCCS(=O)(=O)O)[C@H]1CC[C@H]2[C@@H]3[C@H](O)C[C@@H]4C[C@H](O)CC[C@]4(C)[C@H]3C[C@H](O)[C@]12C [TAUROCHOLIC ACID]
Hepatocyte [14]
  Drug uptake: Active
Hepatocyte [16]
  Drug uptake: 85 pmol
Hepatocyte [17]
  Drug uptake: 34 pmol
Hepatocyte [20]
  Drug uptake: Not Active
Hepatocyte [25]
  Drug uptake: 21 pmol
Hepatocyte [26]
  Drug uptake: 23 pmol
